Data: ChEMBL document CHEMBL1165965, “Synthesis and structure-activity relationships of 1,2,3,4-tetrahydropyrido[2,3-b]pyrazines as potent and selective inhibitors of the anaplastic lymphoma kinase” (Bioorg Med Chem, 2010)

Tests used:
[1] = biological target: Mitogen-activated protein kinase kinase kinase 1 (Homo sapiens) (UniProt Q13233); assay: Inhibition of MAP3K1 at 1 uM
[2] = biological target: T1, Ephrin type-A receptor 8 (Homo sapiens) (UniProt P29322); assay: Inhibition of EPHA8 at 1 uM
T1 sequence (whole entry): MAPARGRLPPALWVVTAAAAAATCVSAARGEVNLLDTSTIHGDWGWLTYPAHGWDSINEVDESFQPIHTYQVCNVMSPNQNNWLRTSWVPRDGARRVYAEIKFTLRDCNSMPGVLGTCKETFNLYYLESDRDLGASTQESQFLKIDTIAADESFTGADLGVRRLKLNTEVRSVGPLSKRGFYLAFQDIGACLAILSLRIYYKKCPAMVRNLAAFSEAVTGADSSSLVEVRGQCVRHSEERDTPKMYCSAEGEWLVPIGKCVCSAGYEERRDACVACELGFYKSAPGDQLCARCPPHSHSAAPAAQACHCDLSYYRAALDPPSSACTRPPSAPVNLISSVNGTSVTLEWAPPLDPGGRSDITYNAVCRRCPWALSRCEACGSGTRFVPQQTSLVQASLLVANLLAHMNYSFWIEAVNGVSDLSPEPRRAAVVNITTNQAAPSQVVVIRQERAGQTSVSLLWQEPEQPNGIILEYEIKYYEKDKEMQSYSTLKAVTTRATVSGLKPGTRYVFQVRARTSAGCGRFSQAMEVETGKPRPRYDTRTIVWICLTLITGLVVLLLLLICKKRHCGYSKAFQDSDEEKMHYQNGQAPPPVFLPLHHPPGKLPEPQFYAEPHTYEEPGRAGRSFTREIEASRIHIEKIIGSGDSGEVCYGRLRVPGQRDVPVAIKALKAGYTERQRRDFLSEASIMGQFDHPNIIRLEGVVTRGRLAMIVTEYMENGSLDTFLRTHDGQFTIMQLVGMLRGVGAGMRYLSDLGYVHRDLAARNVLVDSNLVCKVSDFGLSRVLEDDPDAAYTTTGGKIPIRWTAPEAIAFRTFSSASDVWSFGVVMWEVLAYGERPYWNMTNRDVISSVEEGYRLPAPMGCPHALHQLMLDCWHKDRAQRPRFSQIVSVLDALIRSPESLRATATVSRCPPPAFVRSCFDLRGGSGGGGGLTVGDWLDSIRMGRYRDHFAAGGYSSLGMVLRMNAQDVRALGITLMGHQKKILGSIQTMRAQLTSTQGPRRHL
Procedure, shortened: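 Single-concentration screen using Ambit Bioscience KINOMEscan technology across a panel of 250–400 kinases. Per-kinase inhibition from this screen was summarized as S(90), the fraction of kinases inhibited by more than 90%.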

[3] = biological target: Serine/threonine-protein kinase OSR1 (Homo sapiens) (UniProt O95747); assay: Inhibition of OSR1 at 1 uM
[4] = biological target: Mitogen-activated protein kinase kinase kinase 10 (Homo sapiens) (UniProt Q02779); assay: Inhibition of MLK2 at 1 uM
Procedure, shortened: (§1)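 Kinase-panel screen using KINOMEscan technology, with 250–400 kinases per panel. Each compound was tested at a single concentration, and inhibition of each kinase was recorded. Selectivity was summarised as S(90), the fraction of kinases inhibited by more than 90%.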

[5] = biological target: T2, Serine/threonine-protein kinase TAO3 (Homo sapiens) (UniProt Q9H2K8); assay: Inhibition of TAOK3 at 1 uM
T2 sequence (whole entry): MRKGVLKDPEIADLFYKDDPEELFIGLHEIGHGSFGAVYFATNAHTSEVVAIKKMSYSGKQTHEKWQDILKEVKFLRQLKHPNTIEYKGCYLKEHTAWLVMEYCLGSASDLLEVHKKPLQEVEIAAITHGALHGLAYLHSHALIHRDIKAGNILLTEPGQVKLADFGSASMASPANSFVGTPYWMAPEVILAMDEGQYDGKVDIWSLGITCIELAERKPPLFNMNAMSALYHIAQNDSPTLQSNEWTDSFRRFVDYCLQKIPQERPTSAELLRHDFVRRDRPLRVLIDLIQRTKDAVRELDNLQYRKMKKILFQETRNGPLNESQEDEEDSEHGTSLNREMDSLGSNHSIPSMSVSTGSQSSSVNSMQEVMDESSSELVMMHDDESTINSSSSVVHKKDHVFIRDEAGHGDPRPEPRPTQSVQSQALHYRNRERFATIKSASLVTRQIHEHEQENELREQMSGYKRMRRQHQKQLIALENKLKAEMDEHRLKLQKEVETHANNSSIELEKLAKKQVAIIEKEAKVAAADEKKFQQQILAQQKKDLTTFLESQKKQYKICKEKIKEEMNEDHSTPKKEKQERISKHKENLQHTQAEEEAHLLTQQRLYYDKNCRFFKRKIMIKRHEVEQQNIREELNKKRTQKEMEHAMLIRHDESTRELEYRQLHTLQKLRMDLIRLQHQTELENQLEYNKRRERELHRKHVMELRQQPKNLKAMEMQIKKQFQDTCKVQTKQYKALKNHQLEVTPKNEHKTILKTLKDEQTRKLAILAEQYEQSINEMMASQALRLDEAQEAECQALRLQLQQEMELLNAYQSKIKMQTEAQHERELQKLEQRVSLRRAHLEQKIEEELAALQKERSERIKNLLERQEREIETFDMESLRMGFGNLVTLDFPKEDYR

[6] = biological target: Homeodomain-interacting protein kinase 1 (Homo sapiens) (UniProt Q86Z02); assay: Inhibition of HIPK1 at 1 uM
Procedure, shortened: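 Single-concentration screen on the Ambit KINOMEscan platform, run against a panel of 250–400 kinases. Per-kinase inhibition was also summarized as S(90), the fraction of kinases inhibited by more than 90%.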

[7] = biological target: T3, Dual specificity mitogen-activated protein kinase kinase 6 (Homo sapiens) (UniProt P52564); assay: Inhibition of MEK6 at 1 uM; procedure, shortened: as §1
T3 sequence (whole entry): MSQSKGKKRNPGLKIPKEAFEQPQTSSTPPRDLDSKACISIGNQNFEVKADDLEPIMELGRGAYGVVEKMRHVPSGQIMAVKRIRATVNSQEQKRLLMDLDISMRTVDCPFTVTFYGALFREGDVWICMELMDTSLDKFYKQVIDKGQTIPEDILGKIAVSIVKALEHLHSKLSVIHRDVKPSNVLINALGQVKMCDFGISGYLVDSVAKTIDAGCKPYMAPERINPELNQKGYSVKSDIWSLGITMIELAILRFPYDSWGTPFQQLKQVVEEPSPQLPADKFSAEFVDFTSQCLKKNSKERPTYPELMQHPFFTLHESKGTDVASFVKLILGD

Mitogen-activated protein kinase kinase kinase 1 (Homo sapiens), sequence (Q13233 whole entry): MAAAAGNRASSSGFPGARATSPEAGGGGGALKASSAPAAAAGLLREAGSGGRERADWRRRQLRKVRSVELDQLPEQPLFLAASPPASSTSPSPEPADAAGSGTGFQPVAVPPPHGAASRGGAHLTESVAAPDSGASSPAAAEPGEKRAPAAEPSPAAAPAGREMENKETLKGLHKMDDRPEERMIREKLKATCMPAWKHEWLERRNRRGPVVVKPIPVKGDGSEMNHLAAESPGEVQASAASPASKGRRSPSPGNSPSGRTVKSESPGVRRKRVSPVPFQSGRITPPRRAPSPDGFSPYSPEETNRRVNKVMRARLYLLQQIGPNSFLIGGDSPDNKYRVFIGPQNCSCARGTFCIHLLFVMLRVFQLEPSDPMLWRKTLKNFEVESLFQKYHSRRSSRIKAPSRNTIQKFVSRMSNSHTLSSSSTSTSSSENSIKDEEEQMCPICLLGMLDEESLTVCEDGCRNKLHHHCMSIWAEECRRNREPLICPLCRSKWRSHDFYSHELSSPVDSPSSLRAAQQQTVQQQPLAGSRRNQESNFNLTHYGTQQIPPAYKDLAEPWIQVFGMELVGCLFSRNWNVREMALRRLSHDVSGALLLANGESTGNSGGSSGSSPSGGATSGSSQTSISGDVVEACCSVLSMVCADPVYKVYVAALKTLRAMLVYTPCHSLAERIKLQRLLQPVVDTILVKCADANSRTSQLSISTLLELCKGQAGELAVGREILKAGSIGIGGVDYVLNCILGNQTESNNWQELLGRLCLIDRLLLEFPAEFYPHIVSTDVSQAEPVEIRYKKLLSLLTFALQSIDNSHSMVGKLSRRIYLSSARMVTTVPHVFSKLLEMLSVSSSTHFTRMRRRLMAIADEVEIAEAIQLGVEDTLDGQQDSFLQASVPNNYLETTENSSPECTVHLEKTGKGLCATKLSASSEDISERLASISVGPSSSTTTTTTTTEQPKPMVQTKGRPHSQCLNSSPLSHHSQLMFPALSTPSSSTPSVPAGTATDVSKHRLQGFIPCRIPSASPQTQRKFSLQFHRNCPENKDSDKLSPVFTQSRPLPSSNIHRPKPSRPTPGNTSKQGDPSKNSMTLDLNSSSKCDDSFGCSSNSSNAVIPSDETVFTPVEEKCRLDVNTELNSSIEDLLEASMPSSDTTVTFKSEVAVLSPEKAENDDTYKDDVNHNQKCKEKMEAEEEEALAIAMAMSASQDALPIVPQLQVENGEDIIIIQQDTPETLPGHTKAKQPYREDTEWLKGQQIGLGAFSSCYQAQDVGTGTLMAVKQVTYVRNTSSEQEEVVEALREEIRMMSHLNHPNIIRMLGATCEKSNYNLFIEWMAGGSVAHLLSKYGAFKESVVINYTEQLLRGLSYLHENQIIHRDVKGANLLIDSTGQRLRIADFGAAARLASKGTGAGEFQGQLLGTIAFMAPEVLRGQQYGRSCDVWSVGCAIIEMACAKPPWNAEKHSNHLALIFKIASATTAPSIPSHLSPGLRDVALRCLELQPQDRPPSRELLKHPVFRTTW
Serine/threonine-protein kinase OSR1 (Homo sapiens), sequence (O95747 2-527 limits assumed): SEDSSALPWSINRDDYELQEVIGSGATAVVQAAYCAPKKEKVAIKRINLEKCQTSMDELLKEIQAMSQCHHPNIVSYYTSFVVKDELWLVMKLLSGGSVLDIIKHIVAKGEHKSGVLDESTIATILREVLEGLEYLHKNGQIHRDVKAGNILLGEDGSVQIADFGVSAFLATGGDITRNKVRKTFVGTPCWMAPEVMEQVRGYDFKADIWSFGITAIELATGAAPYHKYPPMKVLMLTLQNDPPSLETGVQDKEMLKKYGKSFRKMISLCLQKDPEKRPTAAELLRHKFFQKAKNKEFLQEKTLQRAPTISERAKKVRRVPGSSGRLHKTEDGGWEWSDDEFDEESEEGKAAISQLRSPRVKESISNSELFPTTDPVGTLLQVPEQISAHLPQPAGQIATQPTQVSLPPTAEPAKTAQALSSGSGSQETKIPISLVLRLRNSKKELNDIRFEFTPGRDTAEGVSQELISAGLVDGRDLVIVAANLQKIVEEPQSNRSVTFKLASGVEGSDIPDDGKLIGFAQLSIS
Homeodomain-interacting protein kinase 1 (Homo sapiens), sequence (Q86Z02 whole entry, looked up): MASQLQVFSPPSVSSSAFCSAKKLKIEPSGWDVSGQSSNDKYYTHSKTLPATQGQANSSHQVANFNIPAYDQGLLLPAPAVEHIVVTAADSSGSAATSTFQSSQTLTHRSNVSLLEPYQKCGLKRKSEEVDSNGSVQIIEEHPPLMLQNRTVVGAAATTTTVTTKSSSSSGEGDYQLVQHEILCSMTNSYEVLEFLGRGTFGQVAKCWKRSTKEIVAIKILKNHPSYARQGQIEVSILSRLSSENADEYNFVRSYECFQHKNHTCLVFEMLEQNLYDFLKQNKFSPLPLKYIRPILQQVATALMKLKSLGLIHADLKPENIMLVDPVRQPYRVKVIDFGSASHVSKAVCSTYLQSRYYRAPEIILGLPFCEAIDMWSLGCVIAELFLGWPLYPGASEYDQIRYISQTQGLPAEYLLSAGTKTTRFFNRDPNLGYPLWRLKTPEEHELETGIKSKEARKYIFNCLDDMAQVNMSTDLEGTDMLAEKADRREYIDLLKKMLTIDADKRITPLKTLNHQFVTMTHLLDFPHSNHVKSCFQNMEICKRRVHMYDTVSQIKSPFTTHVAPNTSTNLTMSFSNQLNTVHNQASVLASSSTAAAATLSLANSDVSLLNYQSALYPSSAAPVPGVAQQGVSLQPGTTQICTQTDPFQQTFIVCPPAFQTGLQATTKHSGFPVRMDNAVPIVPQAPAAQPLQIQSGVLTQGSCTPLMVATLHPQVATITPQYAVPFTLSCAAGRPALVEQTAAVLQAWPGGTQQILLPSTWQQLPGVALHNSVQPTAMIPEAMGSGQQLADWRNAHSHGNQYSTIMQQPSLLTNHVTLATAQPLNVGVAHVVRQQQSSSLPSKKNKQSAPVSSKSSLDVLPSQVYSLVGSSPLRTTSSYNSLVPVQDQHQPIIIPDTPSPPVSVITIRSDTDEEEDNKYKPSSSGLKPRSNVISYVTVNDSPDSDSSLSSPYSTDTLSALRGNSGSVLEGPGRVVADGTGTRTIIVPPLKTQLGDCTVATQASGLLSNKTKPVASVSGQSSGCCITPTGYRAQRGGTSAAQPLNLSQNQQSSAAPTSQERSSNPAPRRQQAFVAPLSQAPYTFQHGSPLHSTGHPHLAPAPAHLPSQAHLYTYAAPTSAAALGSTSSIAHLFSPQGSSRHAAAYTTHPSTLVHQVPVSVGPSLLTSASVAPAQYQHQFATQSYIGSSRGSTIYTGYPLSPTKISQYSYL
Mitogen-activated protein kinase kinase kinase 10 (Homo sapiens), sequence (Q02779 whole entry, looked up): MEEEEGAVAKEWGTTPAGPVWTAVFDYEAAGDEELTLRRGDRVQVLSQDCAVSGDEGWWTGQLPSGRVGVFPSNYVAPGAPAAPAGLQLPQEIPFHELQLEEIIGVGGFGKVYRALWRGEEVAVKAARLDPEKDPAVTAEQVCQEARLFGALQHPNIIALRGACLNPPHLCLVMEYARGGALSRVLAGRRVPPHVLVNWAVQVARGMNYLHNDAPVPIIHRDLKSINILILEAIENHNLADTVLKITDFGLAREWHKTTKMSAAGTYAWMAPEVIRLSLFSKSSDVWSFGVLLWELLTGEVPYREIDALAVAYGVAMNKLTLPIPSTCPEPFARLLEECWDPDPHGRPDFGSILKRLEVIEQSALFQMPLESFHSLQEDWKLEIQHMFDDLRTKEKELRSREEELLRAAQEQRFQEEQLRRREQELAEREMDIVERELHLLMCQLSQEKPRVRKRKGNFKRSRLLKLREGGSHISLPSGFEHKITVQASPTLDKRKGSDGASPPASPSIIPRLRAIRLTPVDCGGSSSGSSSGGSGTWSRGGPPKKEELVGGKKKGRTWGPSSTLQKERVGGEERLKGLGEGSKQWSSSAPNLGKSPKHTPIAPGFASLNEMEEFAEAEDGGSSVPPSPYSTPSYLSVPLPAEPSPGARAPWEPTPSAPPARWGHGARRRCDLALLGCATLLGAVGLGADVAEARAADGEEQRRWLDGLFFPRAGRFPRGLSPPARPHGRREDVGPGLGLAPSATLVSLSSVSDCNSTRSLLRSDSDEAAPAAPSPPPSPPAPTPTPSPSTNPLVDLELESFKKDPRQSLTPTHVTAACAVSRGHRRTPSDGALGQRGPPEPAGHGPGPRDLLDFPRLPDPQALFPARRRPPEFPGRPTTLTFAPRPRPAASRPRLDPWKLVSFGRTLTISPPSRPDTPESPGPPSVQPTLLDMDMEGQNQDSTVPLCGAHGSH

Row | SMILES | inhibition [1] [%] | inhibition [2] [%] | inhibition [3] [%] | inhibition [4] [%] | inhibition [5] [%] | inhibition [6] [%] | inhibition [7] [%]
1 | CN1CCN(c2ccc(-c3cnc4c(c3)N(Cc3cc(F)ccc3F)CCN4)cn2)CC1 | < 50 | < 50 | < 50 | < 50 | < 50 | 72.2 | < 50
2 | CC(=O)N1CCN(c2cc(-c3cnc4c(c3)N(Cc3cc(Cl)ccc3C(F)(F)F)CCN4)ccn2)CC1 | < 50 | < 50 | < 50 | < 50 | < 50 | < 50 | < 50
3 | CN1CCN(c2ccc(-c3cnc4c(c3)N(Cc3c(F)ccc(F)c3Cl)CCN4)cn2)CC1 | < 50 | < 50 | < 50 | < 50 | < 50 | 70 | < 50
4 | FC(F)(F)c1ccc(Cl)cc1CN1CCNc2ncc(-c3ccnc(N4CCNCC4)c3)cc21 | < 50 | < 50 | < 50 | < 50 | < 50 | < 50 | < 50
5 | CN1CCN(c2ccc(-c3cnc4c(c3)N(Cc3cc(Cl)ccc3Cl)CCN4)cn2)CC1 | < 50 | < 50 | < 50 | < 50 | < 50 | < 50 | < 50
6 | O=C(c1ccc(-c2cnc3c(c2)N(Cc2cc(Cl)ccc2C(F)(F)F)CCN3)cc1)N1CCC(N2CCCC2)CC1 | – | < 50 | – | < 50 | – | < 50 | < 50
7 | O=C(O)c1ccc(-c2cnc3c(c2)N(Cc2cc(Cl)ccc2C(F)(F)F)CCN3)cc1 | – | < 50 | – | < 50 | – | < 50 | 93
8 | CN1CCN(c2ccc(-c3cnc4c(c3)N(Cc3cc(Cl)ccc3C(F)(F)F)CCN4)cn2)CC1 | < 50 | < 50 | < 50 | < 50 | < 50 | < 50 | < 50
9 | O=C(c1ccc(-c2cnc3c(c2)N(Cc2cc(Cl)ccc2C(F)(F)F)CCN3)cc1)N1CCCCC1 | – | < 50 | – | < 50 | – | < 50 | < 50
10 | COC1CCN(C(=O)c2ccc(-c3cnc4c(c3)N(Cc3cc(Cl)ccc3C(F)(F)F)CCN4)cc2)CC1 | – | < 50 | – | < 50 | – | < 50 | < 50
